EBNA-1 inh: EBNA-1 DNA-binding inhibitors, primary screen, biochemical, fluorescence polarization. actives 0.34% (n = 300,000). AID 1950, 2009. inhibition, % at 14.8 µM; in the data active means inhibition above about 28%
HCV NS3 hel inh: inhibitors of HCV NS3 helicase, primary screen, biochemical, Cy5 molecular beacon fluorescence | AID 1800, 2009 | Hepatitis C virus NS3 helicase | inhibition, % at 10.9 µM | NS3 helicase DNA unwinding | actives 0.56% (n = 290,000);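 active means inhibition above the mean of all tested compounds plus 3 SD, set per campaign, cut at about 35% in these data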;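 further: 0% = DMSO wells and 100% = thioflavine S control wells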
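Material: hepatitis C virus NS3 helicase domain fragment enzyme; measured by: Cy5 fluorescence, 0 and 60 min reads; control set: DMSO and thioflavine S; incubation: 60 min unwinding reaction at 25 °C after ATP addition; read-out basis: % inhibition from 60/0 min fluorescence ratio, DMSO 0%, thioflavine S 100%; repeats: singlicate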
GPR7 antag: GPR7 receptor antagonists, primary screen, cell-based, fluorescence, single concentration; actives 1.1% (n = 290,000); GPR7-expressing cells, fluorescence antagonist assay; inhibition, % at 4.4 µM; in the data active means inhibition above about 16%, passing the limit was not always enough;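 further: cells stimulated with the agonist NPW; 0% = agonist with vehicle and 100% = vehicle without agonist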
Target sequence (P48145 whole entry, looked up): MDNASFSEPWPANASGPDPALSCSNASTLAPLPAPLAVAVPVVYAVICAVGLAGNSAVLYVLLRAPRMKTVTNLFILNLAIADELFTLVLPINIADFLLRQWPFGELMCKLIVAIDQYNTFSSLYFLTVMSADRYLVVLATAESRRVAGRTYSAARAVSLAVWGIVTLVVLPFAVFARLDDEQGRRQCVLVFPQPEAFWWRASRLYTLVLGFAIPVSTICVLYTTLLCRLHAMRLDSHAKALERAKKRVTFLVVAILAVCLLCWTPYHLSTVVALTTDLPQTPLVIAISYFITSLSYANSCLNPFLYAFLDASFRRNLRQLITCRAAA
HCV core dimer: inhibitors of HCV core protein dimerization, primary screen, biochemical, TR-FRET, high-throughput. TR-FRET GST/Flag-core106 dimerization, 1536-well. inhibition, % at 5 µM. actives 0.33% (n = 300,000);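 active means inhibition above the mean of all tested compounds plus 3 SD, set per screening campaign, cut at about 45% in these data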
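System: GST-tagged and Flag-tagged HCV core protein residues 1-106 / Input: core106 proteins, GST 13.5 nM and Flag 17 nM / Buffer or medium: KF-containing HEPES buffer, pH 7.45, DTT, CHAPS, BSA / Probe or stimulus: Eu-anti-GST and XL665-anti-Flag labelled anti-tag antibodies / Schedule: 4 h, 22.5 °C incubation / Technique: TR-FRET 671 and 617 nm emission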
EBV gp42 inh: Epstein-Barr virus gp42 inhibitors, primary screen, biochemical, uHTS, fluorescence polarization | Fluorescence polarization binding assay, mP read-out | inhibition, % (tested at 21.74 µM) | actives 0.42% (n = 220,000); in the data active means inhibition above about 50%
ZTA DNA inh: counter-screen for EBNA-1 inhibitors: inhibitors of Epstein-Barr virus ZTA | P03206 | ZTA-DNA binding, fluorescence polarization | inhibition, % at 11 µM | actives 0.15% (n = 320,000) | AID 2234; in the data active means inhibition above about 33%
Target sequence (P03206 whole entry, looked up): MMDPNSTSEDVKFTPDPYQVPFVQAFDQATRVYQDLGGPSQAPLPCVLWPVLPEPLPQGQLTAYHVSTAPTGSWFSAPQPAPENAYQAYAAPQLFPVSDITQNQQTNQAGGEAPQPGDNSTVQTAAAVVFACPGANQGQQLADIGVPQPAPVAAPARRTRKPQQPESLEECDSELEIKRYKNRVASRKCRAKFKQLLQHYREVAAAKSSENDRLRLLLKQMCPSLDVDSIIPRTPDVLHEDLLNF
GPR7 antag conf: GPR7 receptor antagonists, confirmation, cell-based, fluorescence, single concentration; inhibition, % at 4.4 µM; shares compounds with GPR7 antag; actives 52% (n = 2,400); GPR7-expressing cells, calcium fluorescence antagonist mode; in the data active means inhibition above about 24%;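 further: stimulated with the GPR7 agonist NPW; 0% = agonist plus vehicle and 100% = vehicle alone without agonist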
MCHR1 antag: MCHR1 antagonists in cells, counter-screen for GPR7 antagonist project, cell-based, fluorescence, human | shares compounds with GPR7 antag | MCHR1-expressing cells, fluorescence antagonist assay | inhibition, % at 4.4 µM | actives 62% (n = 2,400) | AID 2148, 2009; in the data active means inhibition above about 22%;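 further: 0% = vehicle with agonist and 100% = vehicle without agonist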
* marks the source's active call; other numbers are inactive results; . = no result shown; ! = a repeat was not active. In the library only some 2.3% were active in any assay of this set; here they are far more common.

SMILES | EBNA-1 inh | HCV NS3 hel inh | GPR7 antag | HCV core dimer | EBV gp42 inh | ZTA DNA inh | GPR7 antag conf | MCHR1 antag
CN1CC(=O)N(CC(=O)Nc2cc(Cl)cc(Cl)c2)C1=O | 8 | 13 | 4 | 0 | -10 | -7 | . | .
Fc1ccc(C2CCNCC2COc2ccc3c(c2)OCO3)cc1 (centres undefined) | 10 | -63 | 28* | -7 | . | -4 | 36* | 28*
CCCCNCCCOc1cccc(Cl)c1Cl | 1 | -3 | 35* | 2 | -13 | 6 | 14 | 11
CN1C(=CC=C2C=C(I)C(=O)C(I)=C2)C(C)(C)c2ccccc21 | . | -5 | -2 | . | -35 | . | . | .
Cc1ccc(N=c2sc(C)c(C)n2C)cc1 | -9 | 9 | -7 | -17 | -10 | -17 | . | .
Cc1cccc(C(=O)N(CCc2ccccc2)Cc2ccccc2)c1[N+](=O)[O-] | 4 | -14 | 24* | 19 | . | -7 | 24* | 67*
Cc1ccccc1NC(=O)c1cccc(S(=O)(=O)Oc2ccc([N+](=O)[O-])cc2)c1 | 9 | -5 | 27* | 0 | -8 | -4 | 44* | 42*
CN[C@H]1CC[C@@H](c2ccc(Cl)c(Cl)c2)c2ccccc21 | 5 | -79 | 35*! | -14 | -11 | -10 | 51* | 49*
Cc1cc(=O)[nH]c(N/N=C/c2cc(C)n(CC(F)(F)F)c2C)n1 | -12 | -6 | 1 | -6 | 1 | 4 | . | .
O=C(COC(=O)c1ccc(F)cc1F)Nc1ccc2[nH]c(=O)[nH]c2c1 | -6 | 5 | -16 | -4 | -2 | -18 | . | .
COC(=O)C1=C(C)Nc2nc(SCc3ccccc3)[nH]c(=O)c2C1c1cccs1 (centres undefined) | -3 | 7 | 33* | 28 | 2 | -2 | 17 | 34*
COc1cccc(NC(=O)c2nnn(Cc3ccc(Br)cc3F)c2N)c1 | 1 | -4 | 24* | -2 | 9 | 12 | 53* | 53*
COc1ccc(N(CCC#N)C(=O)/C(C#N)=C/c2cccs2)cc1 | -13 | -12 | 11 | 2 | -9 | -5 | . | .
CCCN(CCC)CCOc1cc(C)ccc1C(C)C | -2 | -16 | 24* | -9 | 3 | -14 | 31* | 20
O=C(CN1CCN(c2nc(-c3ccc(Cl)cc3)cs2)CC1)NCc1ccco1 | 2 | -6 | -14 | 3 | -9 | -5 | . | .
CC(=O)Nc1ccc(-c2cn3c(n2)SCC3)cc1 | -15 | 0 | -11 | -13 | . | -1 | . | .
O=C(/C=C/Nc1ccccc1Br)c1ccccn1 | -10 | 7 | 30* | -2 | -4 | -15 | 5 | 21
CCCC(C)C(=O)Nc1ncc(S(=O)(=O)c2ccc([N+](=O)[O-])cc2)s1 (centres undefined) | 1 | 1 | 65* | 16 | . | -14 | 70* | 87*
CCOC(=O)N1CCN(C(=O)/C(=C/c2ccc(N(C)C)cc2)NC(=O)c2ccccc2)CC1 | . | . | . | . | . | -7 | . | .
CC1CCCN(C(=O)C2CCN(c3nc(-c4ccccc4)nc4c3CCC4)CC2)C1 (centres undefined) | 8 | -14 | -11 | 2 | . | 16 | . | .
O=C(CN1C(=O)C2C3CC(C(Br)C3Br)C2C1=O)N1CCN(Cc2ccccc2)CC1 (centres undefined) | 0 | -6 | 29* | -2 | -2 | 2 | 41* | 14
Cc1ccc(C(C)C)c(OCCNCc2ccccc2)c1 | -5 | -57 | 30* | -4 | . | -12 | 21 | 68*
O=C(CNC(=O)c1ccccc1)N/N=C/C=C/c1ccccc1 | 5 | 5 | -20 | 3 | . | 3 | . | .
Cc1ccccc1OCc1n(CC(=O)OC2CC(C)CCC2C(C)C)c2ccccc2[n+]1C (centres undefined) | -2 | -40 | 42* | -9 | -15 | -16 | 61* | 92*
CC(NC(=O)Cc1cccc(C(F)(F)F)c1)c1ccc(F)cc1 (centres undefined) | 7 | 2 | 27* | 0 | -17 | -3 | 7 | 15
SMILES | EBNA-1 inh | HCV NS3 hel inh | GPR7 antag | HCV core dimer | EBV gp42 inh | ZTA DNA inh | GPR7 antag conf | MCHR1 antag
CN1/C(=C\C=C2/C(=O)Oc3ccccc3C2=O)C(C)(C)c2ccccc21 | 7 | -6 | 51* | -8 | 18 | 3 | 76* | 88*
CC(NC(=O)c1ccccc1)C(=O)N/N=C/c1cccc([N+](=O)[O-])c1 (centres undefined) | -1 | 3 | -3 | -1 | 1 | 6 | . | .
Nc1ccccc1-c1nc2ccccc2c(=O)o1 | -7 | 16 | 49* | -15 | . | 9 | 8 | 18
Cc1ncc(CO)c(/C=N/NC(=S)Nc2ccc(C(C)C)cc2)c1O | -6 | 17 | -10 | 0 | -20 | -8 | . | .
CCC(C)C(=O)Nc1nnc(CCc2ccccc2)s1 (centres undefined) | -3 | 32 | 12 | -5 | . | 4 | . | .
CCNC(=S)N1CCN(c2ccc([N+](=O)[O-])cc2)CC1 | 1 | 2 | 27* | -3 | 0 | -4 | 10 | 12
Oc1cccc2ccc(N3CCOCC3)nc12 | 10 | -4 | -3 | 5 | . | -2 | . | .
O=S(=O)(NC1CC1)c1ccc(S(=O)(=O)N2CCCc3ccccc32)cc1 | 7 | -5 | 22* | 5 | -2 | 7 | 30* | 28*
CC1CCC(C(C)C)C(OC(=O)COC(=O)c2ccc(N)cc2)C1 (centres undefined) | 7 | -1 | -16 | 3 | -7 | 3 | . | .
CC(Sc1ccc(Cl)cc1)C(=O)Nc1ccc(S(=O)(=O)N2CCOCC2)cc1 (centres undefined) | 3 | -1 | 25 | 6 | -8 | 1 | . | .
O=C(Nc1cccc(S(=O)(=O)N2CCCCC2)c1)c1ccc2c(=O)n3c(nc2c1)CCCCC3 | 3 | -1 | 28* | 17 | -3 | 0 | 15 | 77*
Cc1nn(-c2ccccc2)c(N2CCCC2)c1/C=N/NC(=S)Nc1ccc(F)cc1 | 0 | . | . | 8 | . | -13 | . | .
O=S(=O)(c1ccc(OC(F)(F)F)cc1)N1CCC(O)(c2cccc(C(F)(F)F)c2)CC1 | -5 | -1 | 39* | -12 | . | -4 | 44* | 46*
CCOC(=O)CSC1=NC(=O)/C(=C/c2ccc(OC)cc2)S1 | 12 | 15 | 29* | 0 | -31 | 14 | 72* | 72*
Oc1cccc(C=NCc2ccccc2)c1O | 2 | 18 | -3 | 3 | 2 | -24 | . | .
N#CC(c1ccc(Cl)cc1)c1ccc2c(C(F)(F)F)cc(C(F)(F)F)nc2n1 (centres undefined) | 8 | -5 | 33* | 21 | 18 | 11 | 59* | 50*
O=C(COC(=O)c1cc([N+](=O)[O-])ccc1N1CCOCC1)NCc1ccc(Cl)cc1Cl | 7 | -3 | 24* | 1 | . | -10 | 35* | 36*
